Test results as given in ChEMBL document CHEMBL1140683, “N-4-Pyrimidinyl-1H-indazol-4-amine inhibitors of Lck: indazoles as phenol isosteres with improved pharmacokinetics” (Bioorg Med Chem Lett, 2007).

Tests used:
[1] = target: Proto-oncogene tyrosine-protein kinase LCK (Mus musculus, UniProt P06240); assay: Inhibition of murine Lck by TR-FRET assay
[2] = target: Tyrosine-protein kinase Lyn (Homo sapiens, UniProt P07948); assay: Inhibition of Lyn
[3] = target: Tyrosine-protein kinase SYK (Homo sapiens, UniProt P43405)
[4] = AUC (0 to t) in BALB/c mouse at 10 mg/kg, po; assay type: ADME, organism-based; design: dose 10 mg/kg, route oral; conditions: plasma
Method in brief: (§1)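 Blood sampled over 8 h. Plasma protein-precipitated with acetonitrile, dried under nitrogen, reconstituted in 10:90 acetonitrile:water. Quantified by LC-MS/MS on an ODS3 column with a 0.1% formic acid water/acetonitrile gradient.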

[5] = Volume of distribution at steady state in BALB/c mouse at 2.5 mg/kg, iv; assay type: ADME, organism-based; design: dose 2.5 mg/kg, route intravenous; conditions: in vivo, read-out: Vdss; method in brief: as §1
[6] = AUC (0 to t) in BALB/c mouse at 2.5 mg/kg, iv; assay type: ADME, organism-based; design: dose 2.5 mg/kg, route intravenous; conditions: plasma; method in brief: as §1
[7] = Plasma clearance in BALB/c mouse at 2.5 mg/kg, iv; assay type: ADME, organism-based; design: dose 2.5 mg/kg, route intravenous; method in brief: as §1
[8] = Half life in BALB/c mouse at 2.5 mg/kg, iv; assay type: ADME, organism-based; design: dose 2.5 mg/kg, route intravenous; conditions: in vivo; method in brief: as §1
[9] = target: T1, Tyrosine-protein kinase TXK (Homo sapiens, UniProt P42681); assay: Inhibition of Txk
T1 sequence (P42681 whole entry): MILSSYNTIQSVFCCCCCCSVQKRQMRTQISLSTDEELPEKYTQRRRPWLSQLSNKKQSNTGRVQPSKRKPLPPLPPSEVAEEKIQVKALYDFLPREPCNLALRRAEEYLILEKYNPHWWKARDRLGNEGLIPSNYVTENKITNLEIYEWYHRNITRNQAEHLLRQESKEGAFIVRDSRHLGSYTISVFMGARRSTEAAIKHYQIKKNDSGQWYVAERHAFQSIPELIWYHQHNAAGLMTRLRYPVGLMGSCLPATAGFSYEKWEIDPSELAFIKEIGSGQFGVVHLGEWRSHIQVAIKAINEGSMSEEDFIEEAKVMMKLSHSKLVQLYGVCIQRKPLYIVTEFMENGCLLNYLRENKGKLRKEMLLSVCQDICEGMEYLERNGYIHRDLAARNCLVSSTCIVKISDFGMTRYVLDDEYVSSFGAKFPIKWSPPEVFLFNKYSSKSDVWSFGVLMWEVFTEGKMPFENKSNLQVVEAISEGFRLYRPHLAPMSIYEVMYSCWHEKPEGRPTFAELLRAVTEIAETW

[10] = Oral bioavailability in BALB/c mouse at 10 mg/kg, po; assay type: ADME, organism-based; conditions: in vivo; method in brief: as §1
[11] = target: Tyrosine-protein kinase BTK (Homo sapiens, UniProt Q06187); assay: Inhibition of Btk
Sequence of Tyrosine-protein kinase BTK (Q06187 whole entry): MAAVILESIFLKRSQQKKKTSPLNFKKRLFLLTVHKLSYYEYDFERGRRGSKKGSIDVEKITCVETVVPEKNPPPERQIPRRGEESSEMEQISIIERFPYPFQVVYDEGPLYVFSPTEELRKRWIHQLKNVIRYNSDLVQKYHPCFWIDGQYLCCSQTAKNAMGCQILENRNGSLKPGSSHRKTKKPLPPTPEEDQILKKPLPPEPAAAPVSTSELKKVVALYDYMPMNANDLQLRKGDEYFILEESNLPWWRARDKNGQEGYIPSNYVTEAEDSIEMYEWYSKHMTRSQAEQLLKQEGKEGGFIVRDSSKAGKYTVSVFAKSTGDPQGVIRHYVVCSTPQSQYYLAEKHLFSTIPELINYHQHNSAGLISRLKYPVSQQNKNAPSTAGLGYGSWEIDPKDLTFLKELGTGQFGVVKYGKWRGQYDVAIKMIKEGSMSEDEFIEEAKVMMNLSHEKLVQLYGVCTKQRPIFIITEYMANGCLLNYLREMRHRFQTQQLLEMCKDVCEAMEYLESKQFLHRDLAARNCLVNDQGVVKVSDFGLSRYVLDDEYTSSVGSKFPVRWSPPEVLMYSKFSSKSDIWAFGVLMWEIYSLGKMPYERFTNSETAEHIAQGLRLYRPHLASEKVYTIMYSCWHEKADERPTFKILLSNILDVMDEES

[12] = target: Tyrosine-protein kinase Lck (Homo sapiens, UniProt P06239); assay: Inhibition of human Lck by TR-FRET assay
Sequence of Tyrosine-protein kinase Lck (P06239 whole entry): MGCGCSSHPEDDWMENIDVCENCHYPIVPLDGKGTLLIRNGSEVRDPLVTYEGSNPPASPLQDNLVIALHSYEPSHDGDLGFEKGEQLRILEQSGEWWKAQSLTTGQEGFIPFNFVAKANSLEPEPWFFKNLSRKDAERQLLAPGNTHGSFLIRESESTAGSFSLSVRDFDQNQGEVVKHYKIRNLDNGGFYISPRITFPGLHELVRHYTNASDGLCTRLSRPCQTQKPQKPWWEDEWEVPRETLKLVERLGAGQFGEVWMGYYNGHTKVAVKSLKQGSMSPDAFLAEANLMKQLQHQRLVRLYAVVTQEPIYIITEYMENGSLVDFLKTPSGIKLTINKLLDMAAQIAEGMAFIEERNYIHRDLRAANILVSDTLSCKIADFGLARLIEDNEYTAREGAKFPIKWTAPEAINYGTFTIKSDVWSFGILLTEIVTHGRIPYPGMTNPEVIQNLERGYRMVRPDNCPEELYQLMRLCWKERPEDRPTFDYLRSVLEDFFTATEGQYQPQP

[13] = Oral bioavailability in BALB/c mouse at 1 mg/kg, po; assay type: ADME, organism-based; conditions: in vivo; method in brief: as §1
[14] = Half life in BALB/c mouse at 1 mg/kg, iv; assay type: ADME, organism-based; design: dose 1 mg/kg, route intravenous; conditions: in vivo; method in brief: as §1
[15] = AUC (0 to t) in BALB/c mouse at 1 mg/kg, po; assay type: ADME, organism-based; design: dose 1 mg/kg, route oral; conditions: plasma; method in brief: as §1
[16] = Plasma clearance in BALB/c mouse at 1 mg/kg, iv; assay type: ADME, organism-based; design: dose 1 mg/kg, route intravenous; method in brief: as §1
[17] = Volume of distribution at steady state in BALB/c mouse at 1 mg/kg, iv; assay type: ADME, organism-based; design: dose 1 mg/kg, route intravenous; conditions: in vivo, read-out: Vdss; method in brief: as §1
[18] = AUC (0 to t) in BALB/c mouse at 1 mg/kg, iv; assay type: ADME, organism-based; design: dose 1 mg/kg, route intravenous; conditions: plasma; method in brief: as §1

Sequence of Tyrosine-protein kinase Lyn (P07948 whole entry): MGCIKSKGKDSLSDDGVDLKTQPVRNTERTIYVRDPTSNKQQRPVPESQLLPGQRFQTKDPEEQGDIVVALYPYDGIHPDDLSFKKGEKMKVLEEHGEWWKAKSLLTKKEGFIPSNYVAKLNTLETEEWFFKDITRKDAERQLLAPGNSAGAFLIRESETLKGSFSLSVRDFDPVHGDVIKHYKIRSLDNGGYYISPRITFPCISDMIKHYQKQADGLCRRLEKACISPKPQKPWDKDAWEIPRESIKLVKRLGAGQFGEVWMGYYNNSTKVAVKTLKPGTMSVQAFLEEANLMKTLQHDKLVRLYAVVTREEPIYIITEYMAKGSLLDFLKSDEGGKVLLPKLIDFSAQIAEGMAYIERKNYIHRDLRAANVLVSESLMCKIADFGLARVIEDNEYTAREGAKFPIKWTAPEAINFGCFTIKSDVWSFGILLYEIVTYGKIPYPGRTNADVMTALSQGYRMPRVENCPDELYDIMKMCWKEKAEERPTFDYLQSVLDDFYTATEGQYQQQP
Sequence of Proto-oncogene tyrosine-protein kinase LCK (P06240 whole entry): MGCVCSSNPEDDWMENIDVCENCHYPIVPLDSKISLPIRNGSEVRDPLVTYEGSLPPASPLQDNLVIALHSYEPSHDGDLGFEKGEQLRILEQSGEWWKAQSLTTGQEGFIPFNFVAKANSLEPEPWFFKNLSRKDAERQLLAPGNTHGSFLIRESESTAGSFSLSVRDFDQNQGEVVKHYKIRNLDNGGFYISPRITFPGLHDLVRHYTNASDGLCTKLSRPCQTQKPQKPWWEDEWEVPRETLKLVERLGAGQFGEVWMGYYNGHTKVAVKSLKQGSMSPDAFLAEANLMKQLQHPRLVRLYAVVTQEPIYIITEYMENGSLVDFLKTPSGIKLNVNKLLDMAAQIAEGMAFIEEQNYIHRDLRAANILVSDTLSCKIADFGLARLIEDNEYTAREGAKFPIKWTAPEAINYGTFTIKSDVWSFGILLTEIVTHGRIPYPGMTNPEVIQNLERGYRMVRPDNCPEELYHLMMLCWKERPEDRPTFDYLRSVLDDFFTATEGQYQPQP

Row | IC50 [1] [nM] | SMILES | further results
1 | 3400 | Cc1ccc(CN)cc1Nc1ccnc(Nc2cccc(C(N)=O)c2)n1 | –
2 | 100 | Cc1cccc(O)c1Nc1ccnc(Nc2cccc(C(N)=O)c2)n1 | –
3 | 4400 | NC(=O)c1cccc(Nc2nccc(Nc3ccc4nn[nH]c4c3)n2)c1 | –
4 | 5600 | Cc1nc2c(Nc3ccnc(Nc4cccc(C(N)=O)c4)n3)cccc2[nH]1 | –
5 | 2800 | Cc1ccc2c(cnn2C)c1Nc1ccnc(Nc2cccc(C(N)=O)c2)n1 | –
6 | 560 | NC(=O)c1cccc(Nc2nccc(Nc3cccc4ncccc34)n2)c1 | –
7 | 41 | NC(=O)c1cccc(Nc2nccc(Nc3cc(O)ccc3Br)n2)c1 | –
8 | 350 | NS(=O)(=O)c1cccc(Nc2nccc(Nc3ccc(F)cc3F)n2)c1 | –
9 | 7700 | Cc1ccc(NS(C)(=O)=O)cc1Nc1ccnc(Nc2cccc(C(N)=O)c2)n1 | –
10 | 3300 | NC(=O)c1cccc(Nc2nccc(Nc3cccc(F)c3)n2)c1 | –
11 | 1400 | NC(=O)c1cccc(Nc2nccc(Nc3cccc4cn[nH]c34)n2)c1 | –
12 | 880 | CC(C)c1ccc(O)cc1Nc1ccnc(Nc2cccc(C(N)=O)c2)n1 | –
13 | 54 | COc1ccc(C)c(Nc2ccnc(Nc3cccc(S(N)(=O)=O)c3)n2)c1 | –
14 | 1800 | Cn1cnc2cc(Nc3ccnc(Nc4cccc(C(N)=O)c4)n3)ccc21 | –
15 | 16000 | Cn1cnc2ccc(Nc3ccnc(Nc4cccc(C(N)=O)c4)n3)cc21 | –
16 | 89 | Cc1ccccc1Nc1ccnc(Nc2cccc(C(N)=O)c2)n1 | –
17 | 86 | COc1ccc(C)c(Nc2ccnc(Nc3cccc(C(N)=O)c3)n2)c1 | –
18 | 73 | Cc1cc(O)cc(Nc2ccnc(Nc3cccc(C(N)=O)c3)n2)c1 | –
19 | 1800 | CC(=O)N(C)c1cccc(Nc2ccnc(Nc3cccc(C(N)=O)c3)n2)c1 | –
20 | 100 | NC(=O)c1cccc(Nc2nccc(Nc3cccc4[nH]ncc34)n2)c1 [GW782612X] | –

Row | IC50 [1] [nM] | SMILES | further results
21 | 190 | Cc1ccc(Nc2ccnc(Nc3cccc(C(N)=O)c3)n2)cc1O | –
22 | 33 | NS(=O)(=O)c1cccc(Nc2nccc(Nc3cccc4[nH]ncc34)n2)c1 | –
23 | 3000 | NC(=O)c1cccc(Nc2nccc(Nc3ccc4[nH]ncc4c3)n2)c1 | –
24 | 9300 | Cc1ccc(C(=O)N(C)C)cc1Nc1ccnc(Nc2cccc(C(N)=O)c2)n1 | –
25 | 270 | Cc1ccc(F)cc1Nc1ccnc(Nc2cccc(C(N)=O)c2)n1 | –
26 | 1600 | Cn1ncc2c(Nc3ccnc(Nc4cccc(C(N)=O)c4)n3)cccc21 | –
27 | 55 | Cc1ccc(Nc2ccnc(Nc3cccc(C(N)=O)c3)n2)c2cn[nH]c12 | –
28 | 97 | Cc1ccc(N)cc1Nc1ccnc(Nc2cccc(C(N)=O)c2)n1 | –
29 | 1300 | Cc1ccc(C(N)=O)cc1Nc1ccnc(Nc2cccc(C(N)=O)c2)n1 | –
30 | 130 | NC(=O)c1cccc(Nc2nccc(Nc3cccc(O)c3)n2)c1 | –
31 | 1100 | NC(=O)c1cccc(Nc2nccc(Nc3ccc(F)cc3F)n2)c1 | –
32 | 13 | Cc1ccc(O)cc1Nc1ccnc(Nc2cccc(C(N)=O)c2)n1 | IC50 [12]: 14 nM; IC50 [2]: 3 nM; IC50 [11]: 9 nM; IC50 [9]: 2 nM
33 | 8200 | Cn1ncc2ccc(Nc3ccnc(Nc4cccc(C(N)=O)c4)n3)cc21 | –
34 | 380 | Cc1ccc(Cl)cc1Nc1ccnc(Nc2cccc(C(N)=O)c2)n1 | –
35 | 2700 | COc1cccc(Nc2ccnc(Nc3cccc(C(N)=O)c3)n2)c1 | –
36 | 520 | Cc1cc(Nc2ccnc(Nc3cccc(C(N)=O)c3)n2)c2cn[nH]c2c1 | –
37 | 3000 | NC(=O)c1cccc(Nc2nccc(Nc3ccc4ncsc4c3)n2)c1 | –
38 | 40 | Cc1cc(O)ccc1Nc1ccnc(Nc2cccc(C(N)=O)c2)n1 | –
39 | 19 | Cc1ccc2[nH]ncc2c1Nc1ccnc(Nc2cccc(S(N)(=O)=O)c2)n1 | bioavailability [13]: 25%; half-life [14]: 31.8 min; IC50 [2]: 430 nM; IC50 [11]: 69 nM; IC50 [3]: 620 nM; AUC(0-t) [15]: 190 ng·h/mL; clearance [16]: 22.4 mL/min/kg; Vd [17]: 0.7 L/kg; AUC(0-t) [18]: 743 ng·h/mL; IC50 [9]: 220 nM

Row | SMILES | IC50 [1] [nM] | further results
40 | NC(=O)c1cccc(Nc2nccc(Nc3cccc4nn[nH]c34)n2)c1 | 490 | –
41 | Cc1ccc(O)cc1Nc1ccnc(Nc2cccc(S(N)(=O)=O)c2)n1 | 8.5 | IC50 [2]: 1 nM; IC50 [3]: 4 nM; AUC(0-t) [4]: 2 ng·h/mL; Vd [5]: 0.3 L/kg; AUC(0-t) [6]: 635 ng·h/mL; clearance [7]: 65.5 mL/min/kg; half-life [8]: 7.2 min; IC50 [9]: 0.4 nM; bioavailability [10]: < 1%
42 | Cc1ccc2[nH]ncc2c1Nc1ccnc(Nc2cccc(C(N)=O)c2)n1 | 12 | IC50 [2]: 40 nM; IC50 [11]: 97 nM; IC50 [3]: 220 nM; IC50 [9]: 28 nM
